Experimental data as given in ChEMBL document CHEMBL2062435, “Synthesis and in vitro antibacterial activity of gemifloxacin derivatives containing a substituted benzyloxime moiety” (2012).

Tests used:
Assay type in all cases: functional
Staphylococcus aureus [1] = assay: Antimicrobial activity against Staphylococcus aureus ATCC […] after 18-24 hrs by two-fold serial dilution method
In short: (§1)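 Agar-medium twofold serial dilution against Gram-positive and Gram-negative strains; MIC taken as the lowest compound concentration giving complete inhibition of bacterial growth after incubation at 35 °C for 18-24 h.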

Staphylococcus aureus [2] = assay: Antimicrobial activity against extended spectrum beta-lactamases-producing methicillin-resistant Staphylococcus aureus 10-11 after 18-24 hrs by two-fold serial dilution method
In short: (§2)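 Agar twofold serial dilution MIC against clinical isolates. MIC was taken as the lowest concentration giving complete inhibition of bacterial growth after incubation at 35 °C for 18-24 h.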

Staphylococcus aureus [3] = assay: Antimicrobial activity against extended spectrum beta-lactamases-producing methicillin-resistant Staphylococcus aureus 10-15 after 18-24 hrs by two-fold serial dilution method; in short: as §2
Staphylococcus aureus [4] = assay: Antimicrobial activity against extended spectrum beta-lactamases-producing methicillin-sensitive Staphylococcus aureus 10-13 after 18-24 hrs by two-fold serial dilution method; in short: as §1
Staphylococcus aureus [5] = assay: Antimicrobial activity against extended spectrum beta-lactamases-producing methicillin-sensitive Staphylococcus aureus 10-14 after 18-24 hrs by two-fold serial dilution method; in short: as §1
[6] = test system: Staphylococcus epidermidis; assay: Antimicrobial activity against extended spectrum beta-lactamases-producing methicillin-resistant Staphylococcus epidermidis 10-10 after 18-24 hrs by two-fold serial dilution method; in short: as §2
[7] = test system: Staphylococcus epidermidis; assay: Antimicrobial activity against extended spectrum beta-lactamases-producing methicillin-resistant Staphylococcus epidermidis 10-13 after 18-24 hrs by two-fold serial dilution method; in short: as §2
[8] = test system: Staphylococcus epidermidis; assay: Antimicrobial activity against extended spectrum beta-lactamases-producing methicillin-sensitive Staphylococcus epidermidis 10-11 after 18-24 hrs by two-fold serial dilution method; in short: as §1
[9] = test system: Staphylococcus epidermidis; assay: Antimicrobial activity against extended spectrum beta-lactamases-producing methicillin-sensitive Staphylococcus epidermidis 10-13 after 18-24 hrs by two-fold serial dilution method; in short: as §1
[10] = test system: Staphylococcus epidermidis; assay: Antimicrobial activity against extended spectrum beta-lactamases-producing methicillin-sensitive Staphylococcus epidermidis 10-15 after 18-24 hrs by two-fold serial dilution method; in short: as §1
Enterococcus faecalis [11] = assay: Antimicrobial activity against Enterococcus faecalis 10-5 after 18-24 hrs by two-fold serial dilution method; in short: as §1
Enterococcus faecalis [12] = assay: Antimicrobial activity against Enterococcus faecalis 10-6 after 18-24 hrs by two-fold serial dilution method; in short: as §1
Enterococcus faecalis [13] = assay: Antimicrobial activity against Enterococcus faecalis 10-7 after 18-24 hrs by two-fold serial dilution method; in short: as §1
Enterococcus faecium [14] = assay: Antimicrobial activity against Enterococcus faecium 10-5 after 18-24 hrs by two-fold serial dilution method; in short: as §1
Enterococcus faecium [15] = assay: Antimicrobial activity against Enterococcus faecium 10-9 after 18-24 hrs by two-fold serial dilution method; in short: as §1
Streptococcus pneumoniae [16] = assay: Antimicrobial activity against extended spectrum beta-lactamases-producing Streptococcus pneumoniae 10-1 after 18-24 hrs by two-fold serial dilution method; in short: as §1
Streptococcus pneumoniae [17] = assay: Antimicrobial activity against extended spectrum beta-lactamases-producing Streptococcus pneumoniae 10-4 after 18-24 hrs by two-fold serial dilution method; in short: as §1
Escherichia coli [18] = assay: Antimicrobial activity against Escherichia coli ATCC 25922 after 18-24 hrs by two-fold serial dilution method; in short: as §1
Escherichia coli [19] = assay: Antimicrobial activity against Escherichia coli 10-1 after 18-24 hrs by two-fold serial dilution method; in short: as §1
Escherichia coli [20] = assay: Antimicrobial activity against Escherichia coli 10-2 after 18-24 hrs by two-fold serial dilution method; in short: as §1
Escherichia coli [21] = assay: Antimicrobial activity against extended spectrum beta-lactamases-producing Escherichia coli 10-2 after 18-24 hrs by two-fold serial dilution method; in short: as §1
Escherichia coli [22] = assay: Antimicrobial activity against Escherichia coli 10-3 after 18-24 hrs by two-fold serial dilution method; in short: as §1
Escherichia coli [23] = assay: Antimicrobial activity against extended spectrum beta-lactamases-producing Escherichia coli 10-3 after 18-24 hrs by two-fold serial dilution method; in short: as §1
Escherichia coli [24] = assay: Antimicrobial activity against extended spectrum beta-lactamases-producing Escherichia coli 10-4 after 18-24 hrs by two-fold serial dilution method; in short: as §1
Klebsiella pneumoniae [25] = assay: Antimicrobial activity against extended spectrum beta-lactamases-producing Klebsiella pneumoniae 10-1 after 18-24 hrs by two-fold serial dilution method; in short: as §1
Klebsiella pneumoniae [26] = assay: Antimicrobial activity against Klebsiella pneumoniae 10-2 after 18-24 hrs by two-fold serial dilution method; in short: as §1
Klebsiella pneumoniae [27] = assay: Antimicrobial activity against extended spectrum beta-lactamases-producing Klebsiella pneumoniae 10-2 after 18-24 hrs by two-fold serial dilution method; in short: as §1
Klebsiella pneumoniae [28] = assay: Antimicrobial activity against Klebsiella pneumoniae 10-3 after 18-24 hrs by two-fold serial dilution method; in short: as §1
Klebsiella pneumoniae [29] = assay: Antimicrobial activity against extended spectrum beta-lactamases-producing Klebsiella pneumoniae 10-3 after 18-24 hrs by two-fold serial dilution method; in short: as §1
Klebsiella pneumoniae [30] = assay: Antimicrobial activity against Klebsiella pneumoniae 10-4 after 18-24 hrs by two-fold serial dilution method; in short: as §1
Pseudomonas aeruginosa [31] = assay: Antimicrobial activity against Pseudomonas aeruginosa 10-12 after 18-24 hrs by two-fold serial dilution method; in short: as §1
Pseudomonas aeruginosa [32] = assay: Antimicrobial activity against extended spectrum beta-lactamases-producing Pseudomonas aeruginosa 10-5 after 18-24 hrs by two-fold serial dilution method; in short: as §1
Pseudomonas aeruginosa [33] = assay: Antimicrobial activity against extended spectrum beta-lactamases-producing Pseudomonas aeruginosa 10-9 after 18-24 hrs by two-fold serial dilution method; in short: as §1
Pseudomonas aeruginosa [34] = assay: Antimicrobial activity against extended spectrum beta-lactamases-producing Pseudomonas aeruginosa 10-15 after 18-24 hrs by two-fold serial dilution method; in short: as §1
Pseudomonas aeruginosa [35] = assay: Antimicrobial activity against extended spectrum beta-lactamases-producing Pseudomonas aeruginosa 10-18 after 18-24 hrs by two-fold serial dilution method; in short: as §1
Pseudomonas aeruginosa [36] = assay: Antimicrobial activity against extended spectrum beta-lactamases-producing Pseudomonas aeruginosa 10-20 after 18-24 hrs by two-fold serial dilution method; in short: as §1

Row | Compound | MIC (Staphylococcus aureus [1]) | MIC (Staphylococcus aureus [2]) | MIC (Staphylococcus aureus [3]) | MIC (Staphylococcus aureus [4]) | MIC (Staphylococcus aureus [5]) | MIC [6] | MIC [7] | MIC [8] | MIC [9] | MIC [10] | MIC (Enterococcus faecalis [11]) | MIC (Enterococcus faecalis [12]) | MIC (Enterococcus faecalis [13]) | MIC (Enterococcus faecium [14]) | MIC (Enterococcus faecium [15]) | MIC (Streptococcus pneumoniae [16]) | MIC (Streptococcus pneumoniae [17]) | MIC (Escherichia coli [18]) | MIC (Escherichia coli [19]) | MIC (Escherichia coli [20]) | further results
1 | CS(=O)(=O)O.NCC1CN(c2nc3c(cc2F)c(=O)c(C(=O)O)cn3C2CC2)C/C1=N\OCc1ccc(OCc2ccccc2)cc1 (racemic) | 2 mg/L | 4 mg/L | 8 mg/L | 1 mg/L | 1 mg/L | 4 mg/L | 4 mg/L | 1 mg/L | 16 mg/L | 4 mg/L | 8 mg/L | 32 mg/L | 16 mg/L | 32 mg/L | 32 mg/L | 2 mg/L | 8 mg/L | 4 mg/L | 0.03 mg/L | 0.25 mg/L | MIC (Escherichia coli [21]): > 128 mg/L; MIC (Escherichia coli [22]): 0.125 mg/L; MIC (Escherichia coli [23]): > 128 mg/L; MIC (Escherichia coli [24]): 0.06 mg/L; MIC (Klebsiella pneumoniae [25]): > 128 mg/L; MIC (Klebsiella pneumoniae [26]): 16 mg/L; MIC (Klebsiella pneumoniae [27]): > 128 mg/L; MIC (Klebsiella pneumoniae [28]): 2 mg/L; MIC (Klebsiella pneumoniae [29]): 8 mg/L; MIC (Klebsiella pneumoniae [30]): > 128 mg/L; MIC (Pseudomonas aeruginosa [31]): 16 mg/L; MIC (Pseudomonas aeruginosa [32]): 16 mg/L; MIC (Pseudomonas aeruginosa [33]): 2 mg/L; MIC (Pseudomonas aeruginosa [34]): 8 mg/L; MIC (Pseudomonas aeruginosa [35]): 2 mg/L; MIC (Pseudomonas aeruginosa [36]): 16 mg/L
2 | CS(=O)(=O)O.NCC1CN(c2nc3c(cc2F)c(=O)c(C(=O)O)cn3C2CC2)C/C1=N\OCc1cc2c(cc1Cl)OCO2 (racemic) | 0.015 mg/L | 2 mg/L | 1 mg/L | 0.03 mg/L | 0.06 mg/L | 2 mg/L | 2 mg/L | 0.25 mg/L | 8 mg/L | 2 mg/L | 1 mg/L | 8 mg/L | 4 mg/L | 8 mg/L | 8 mg/L | 0.5 mg/L | 2 mg/L | 0.25 mg/L | > 128 mg/L | 16 mg/L | MIC (Escherichia coli [21]): 128 mg/L; MIC (Escherichia coli [22]): 16 mg/L; MIC (Escherichia coli [23]): > 128 mg/L; MIC (Escherichia coli [24]): 8 mg/L; MIC (Klebsiella pneumoniae [25]): > 128 mg/L; MIC (Klebsiella pneumoniae [26]): > 128 mg/L; MIC (Klebsiella pneumoniae [27]): > 128 mg/L; MIC (Klebsiella pneumoniae [28]): 8 mg/L; MIC (Klebsiella pneumoniae [29]): > 128 mg/L; MIC (Klebsiella pneumoniae [30]): 128 mg/L; MIC (Pseudomonas aeruginosa [31]): 8 mg/L; MIC (Pseudomonas aeruginosa [32]): 8 mg/L; MIC (Pseudomonas aeruginosa [33]): 8 mg/L; MIC (Pseudomonas aeruginosa [34]): 32 mg/L; MIC (Pseudomonas aeruginosa [35]): 16 mg/L; MIC (Pseudomonas aeruginosa [36]): 4 mg/L
3 | COc1cc(CO/N=C2\CN(c3nc4c(cc3F)c(=O)c(C(=O)O)cn4C3CC3)CC2CN)c([N+](=O)[O-])cc1OC.CS(=O)(=O)O (racemic) | 0.015 mg/L | 2 mg/L | 1 mg/L | 0.125 mg/L | 0.125 mg/L | 1 mg/L | 1 mg/L | 2 mg/L | 0.25 mg/L | 8 mg/L | 0.125 mg/L | 16 mg/L | 2 mg/L | 8 mg/L | 16 mg/L | 1 mg/L | 0.125 mg/L | 0.25 mg/L | > 128 mg/L | 8 mg/L | MIC (Escherichia coli [21]): > 128 mg/L; MIC (Escherichia coli [22]): 32 mg/L; MIC (Escherichia coli [23]): > 128 mg/L; MIC (Escherichia coli [24]): 4 mg/L; MIC (Klebsiella pneumoniae [25]): > 128 mg/L; MIC (Klebsiella pneumoniae [26]): > 128 mg/L; MIC (Klebsiella pneumoniae [27]): > 128 mg/L; MIC (Klebsiella pneumoniae [28]): 4 mg/L; MIC (Klebsiella pneumoniae [29]): > 128 mg/L; MIC (Klebsiella pneumoniae [30]): > 128 mg/L; MIC (Pseudomonas aeruginosa [31]): 16 mg/L; MIC (Pseudomonas aeruginosa [32]): 16 mg/L; MIC (Pseudomonas aeruginosa [33]): 16 mg/L; MIC (Pseudomonas aeruginosa [34]): 32 mg/L; MIC (Pseudomonas aeruginosa [35]): 16 mg/L; MIC (Pseudomonas aeruginosa [36]): 32 mg/L
4 | COc1cc(CO/N=C2\CN(c3nc4c(cc3F)c(=O)c(C(=O)O)cn4C3CC3)CC2CN)ccc1OCc1ccccc1.CS(=O)(=O)O (racemic) | < 0.008 mg/L | 4 mg/L | 0.5 mg/L | 4 mg/L | < 0.008 mg/L | 4 mg/L | 1 mg/L | 8 mg/L | 2 mg/L | 8 mg/L | 4 mg/L | 8 mg/L | 4 mg/L | 16 mg/L | 16 mg/L | 4 mg/L | 16 mg/L | 2 mg/L | > 128 mg/L | 16 mg/L | MIC (Escherichia coli [21]): > 128 mg/L; MIC (Escherichia coli [22]): > 128 mg/L; MIC (Escherichia coli [23]): > 128 mg/L; MIC (Escherichia coli [24]): 32 mg/L; MIC (Klebsiella pneumoniae [25]): > 128 mg/L; MIC (Klebsiella pneumoniae [26]): > 128 mg/L; MIC (Klebsiella pneumoniae [27]): > 128 mg/L; MIC (Klebsiella pneumoniae [28]): 32 mg/L; MIC (Klebsiella pneumoniae [29]): > 128 mg/L; MIC (Klebsiella pneumoniae [30]): > 128 mg/L; MIC (Pseudomonas aeruginosa [31]): < 0.008 mg/L; MIC (Pseudomonas aeruginosa [32]): 16 mg/L; MIC (Pseudomonas aeruginosa [33]): 16 mg/L; MIC (Pseudomonas aeruginosa [34]): 32 mg/L; MIC (Pseudomonas aeruginosa [35]): 16 mg/L; MIC (Pseudomonas aeruginosa [36]): 0.06 mg/L
